The target of assay [1] is Cycloartenol synthase (Arabidopsis thaliana, UniProt P38605). The experiment in a line: Inhibition of Arabidopsis thaliana cycloartenol synthase expressed in Saccharomyces cerevisiae SMY8[pSM60.21] using [14C]-(3S)-2,3-oxidosqualene as substrate. In short, it runs like this: (§1)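 ERG7-deficient hem1 yeast SMY8 strains were grown aerobically at 30 °C in YPD with hemin and ergosterol, then induced in YPG with hemin (plus ergosterol for A. thaliana). Lyticase/Potter homogenates were incubated with [14C]-(3S)-2,3-oxidosqualene (1000 cpm) at increasing inhibitor levels. Reactions were stopped with KOH/MeOH and saponified at 80 °C for 30 min; extracted conversion was read by TLC radioscan. IC50 came from nonlinear regression; two experiments, each in duplicate.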
Chain of Cycloartenol synthase (P38605 whole entry): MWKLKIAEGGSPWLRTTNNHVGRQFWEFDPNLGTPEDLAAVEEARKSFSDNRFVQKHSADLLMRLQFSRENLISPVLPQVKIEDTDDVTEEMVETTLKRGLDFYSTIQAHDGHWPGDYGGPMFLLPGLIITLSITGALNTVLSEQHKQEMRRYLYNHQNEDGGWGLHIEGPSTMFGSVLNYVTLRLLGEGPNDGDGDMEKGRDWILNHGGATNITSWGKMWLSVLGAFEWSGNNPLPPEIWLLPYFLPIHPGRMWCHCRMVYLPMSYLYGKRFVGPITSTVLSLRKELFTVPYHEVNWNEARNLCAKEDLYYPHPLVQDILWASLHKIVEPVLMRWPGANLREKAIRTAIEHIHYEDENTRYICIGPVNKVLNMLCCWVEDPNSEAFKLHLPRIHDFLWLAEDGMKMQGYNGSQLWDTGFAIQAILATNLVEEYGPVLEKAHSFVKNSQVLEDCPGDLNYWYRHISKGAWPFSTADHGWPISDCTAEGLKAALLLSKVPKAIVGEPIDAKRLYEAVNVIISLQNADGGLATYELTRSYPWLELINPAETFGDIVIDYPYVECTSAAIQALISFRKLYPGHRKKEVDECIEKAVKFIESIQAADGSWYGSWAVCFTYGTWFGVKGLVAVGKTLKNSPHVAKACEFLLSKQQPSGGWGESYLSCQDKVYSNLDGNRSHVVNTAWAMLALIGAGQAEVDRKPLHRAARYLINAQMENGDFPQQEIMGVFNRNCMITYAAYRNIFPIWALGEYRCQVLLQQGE

Assay [2] deals with T1, Lanosterol synthase (Pneumocystis carinii, UniProt Q96WJ0).
T1 sequence (Q96WJ0 whole entry): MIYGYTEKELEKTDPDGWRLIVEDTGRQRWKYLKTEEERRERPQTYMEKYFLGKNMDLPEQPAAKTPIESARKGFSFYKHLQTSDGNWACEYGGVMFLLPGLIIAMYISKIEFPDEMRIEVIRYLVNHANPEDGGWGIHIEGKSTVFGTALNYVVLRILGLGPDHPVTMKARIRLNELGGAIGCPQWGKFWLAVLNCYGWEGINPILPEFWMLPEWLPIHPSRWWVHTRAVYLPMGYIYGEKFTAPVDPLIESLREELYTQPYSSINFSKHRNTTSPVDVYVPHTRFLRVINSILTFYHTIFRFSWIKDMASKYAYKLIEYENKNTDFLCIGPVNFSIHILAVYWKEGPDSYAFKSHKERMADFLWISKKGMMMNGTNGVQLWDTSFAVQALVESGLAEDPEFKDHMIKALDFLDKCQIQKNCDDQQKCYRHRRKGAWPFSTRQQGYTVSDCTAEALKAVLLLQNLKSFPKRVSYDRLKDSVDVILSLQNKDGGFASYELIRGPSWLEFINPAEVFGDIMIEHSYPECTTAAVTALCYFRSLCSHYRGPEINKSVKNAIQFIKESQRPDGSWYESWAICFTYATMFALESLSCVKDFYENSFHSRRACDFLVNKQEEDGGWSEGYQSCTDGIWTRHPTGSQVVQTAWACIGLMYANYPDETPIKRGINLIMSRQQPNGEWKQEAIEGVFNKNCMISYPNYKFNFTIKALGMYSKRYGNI
The experiment in a line: Inhibition of Pneumocystis carinii lanosterol synthase expressed in Saccharomyces cerevisiae SMY8[pBJ4.21] using [14C]-(3S)-2,3-oxidosqualene as substrate. In short, it runs like this: as §1

Assay [3] concerns the target T2, Lanosterol synthase (Homo sapiens, UniProt P48449).
T2 sequence (P48449 whole entry): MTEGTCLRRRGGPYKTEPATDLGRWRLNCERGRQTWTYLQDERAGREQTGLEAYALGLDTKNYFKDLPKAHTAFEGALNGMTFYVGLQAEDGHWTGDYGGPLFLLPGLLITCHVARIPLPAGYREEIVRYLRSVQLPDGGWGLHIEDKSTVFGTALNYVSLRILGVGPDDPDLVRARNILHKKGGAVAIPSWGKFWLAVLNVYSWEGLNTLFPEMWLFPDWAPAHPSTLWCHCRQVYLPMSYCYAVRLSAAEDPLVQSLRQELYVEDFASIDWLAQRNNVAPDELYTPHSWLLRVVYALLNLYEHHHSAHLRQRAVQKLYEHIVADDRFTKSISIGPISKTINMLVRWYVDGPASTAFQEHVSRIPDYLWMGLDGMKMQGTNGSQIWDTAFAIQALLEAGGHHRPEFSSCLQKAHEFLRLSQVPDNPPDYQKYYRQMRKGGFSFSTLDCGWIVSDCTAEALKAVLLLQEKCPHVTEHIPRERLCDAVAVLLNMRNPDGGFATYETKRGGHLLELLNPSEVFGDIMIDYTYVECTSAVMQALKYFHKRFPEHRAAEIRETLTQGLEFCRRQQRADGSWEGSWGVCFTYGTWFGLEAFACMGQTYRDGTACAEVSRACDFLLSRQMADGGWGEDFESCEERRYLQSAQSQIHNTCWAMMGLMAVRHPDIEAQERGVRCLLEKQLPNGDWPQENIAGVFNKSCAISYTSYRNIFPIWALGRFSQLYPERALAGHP
The experiment in a line: Inhibition of human lanosterol synthase expressed in Saccharomyces cerevisiae SMY8[pSOB1.1] using [14C]-(3S)-2,3-oxidosqualene as substrate.

Assay [4] can be described thus: Inhibition of Trypanosoma cruzi lanosterol synthase expressed in Saccharomyces cerevisiae SMY8[pBJ1.21] using [14C]-(3S)-2,3-oxidosqualene as substrate. An outline of the steps:
as §1

In assay [5] the test system is HL-60. The experiment in a line: Cytotoxicity against human HL60 cells after 24 hrs by MTT assay. In kind it is cell-based. Particulars: HL-60, 24 h.
For assay [6], the target named is T3, Lanosterol synthase ERG7 (Saccharomyces cerevisiae S288c, UniProt P38604).
T3 sequence (P38604 whole entry): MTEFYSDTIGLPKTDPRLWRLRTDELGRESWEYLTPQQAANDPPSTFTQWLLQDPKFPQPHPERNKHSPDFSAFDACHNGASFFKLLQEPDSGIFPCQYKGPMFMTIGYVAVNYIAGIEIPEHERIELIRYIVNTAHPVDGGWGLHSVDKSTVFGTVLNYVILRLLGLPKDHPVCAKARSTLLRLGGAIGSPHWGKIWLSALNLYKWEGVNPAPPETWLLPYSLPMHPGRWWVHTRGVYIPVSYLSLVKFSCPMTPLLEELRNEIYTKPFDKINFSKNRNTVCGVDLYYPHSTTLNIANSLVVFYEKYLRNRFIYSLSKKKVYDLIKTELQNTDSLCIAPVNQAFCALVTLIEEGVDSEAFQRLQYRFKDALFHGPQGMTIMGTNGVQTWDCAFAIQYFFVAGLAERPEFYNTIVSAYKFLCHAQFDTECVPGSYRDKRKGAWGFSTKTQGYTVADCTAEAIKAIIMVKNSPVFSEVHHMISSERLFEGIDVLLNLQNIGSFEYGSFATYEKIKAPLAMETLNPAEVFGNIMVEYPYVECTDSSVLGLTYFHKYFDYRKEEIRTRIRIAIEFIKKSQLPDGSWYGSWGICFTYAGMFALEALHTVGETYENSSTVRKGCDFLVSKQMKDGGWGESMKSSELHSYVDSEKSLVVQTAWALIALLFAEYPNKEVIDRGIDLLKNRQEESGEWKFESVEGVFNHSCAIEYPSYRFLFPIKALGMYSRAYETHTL
The experiment in a line: Inhibition of wild type yeast lanosterol synthase expressed in Saccharomyces cerevisiae SMY8[pSM61.21] using [14C]-(3S)-2,3-oxidosqualene as substrate. An outline of the steps:
as §1

Assay [7] has as its system HL-60. The experiment in a line: Inhibition of cholesterol biosynthesis in human HL60 cells at 1 uM. The assay is classed as functional. In short, it runs like this:
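HL-60 cells were incubated with 2-13C-acetate and inhibitor at 1 μM, in triplicate. Newly made 13C-labelled cholesterol was separated from pre-existing unlabelled cholesterol by GC-MS. Decrease in cholesterol biosynthesis was expressed against untreated controls.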

In general, IC50 refers to the point on the concentration scale where inhibition reaches its midpoint. Turning to `CC(C)CCC[C@@H](C)[C@H]1CCC2=C(CCC[n+]3ccccc3)CCC[C@@]21C`, the IC50 is 0.2 µM in assay [1]; 11 µM in assay [2]; 12.5 µM in assay [3]; above 20 µM in assay [4]; 3.5 µM in assay [5]; 4.2 µM in assay [6].

A word on the inhibition: it is the relative decrease from the control value, in per cent. High values mean a response far below the control, low ones a response near the control. In assay [7], `CN(C)Cc1ccc(C2CCC(N(C)C(=O)c3ccc(Cl)cc3)CC2)cc1` (configuration not stated) came in with an inhibition at 1 µM of 60%. In assay [5], this molecule displayed an IC50 above 50 µM.

On to `C=CCN(C)CCCC1=C2CC[C@H]([C@H](C)CCCC(C)C)[C@@]2(C)CCC1`, for which the IC50 in assay [1] is 0.6 µM; in assay [2], 0.9 µM; in assay [3] it was 1 µM; in assay [4] it was 0.8 µM; in assay [5] it was above 100 µM; in assay [6], 1.5 µM. The molecule also gave an inhibition at 1 µM in assay [7] above 90%.

With `CNCCCC1=C2CC[C@H]([C@H](C)CCCC(C)C)[C@@]2(C)CCC1`, the IC50 is above 20 µM in assay [1]; above 20 µM in assay [2]; above 20 µM in assay [3]; above 20 µM in assay [4]; above 100 µM in assay [5]; above 20 µM in assay [6].

On to `CC(C)CCC[C@@H](C)[C@H]1CCC2=C(CCCN(C)C)CCC[C@@]21C`, for which the IC50 was 0.3 µM in assay [1]; 13 µM in assay [2]; 4.5 µM in assay [3]; 0.6 µM in assay [4]; above 100 µM in assay [5]; 1.3 µM in assay [6]. Moreover, the inhibition at 1 µM in assay [7] was above 90%.

Regarding `CC(C)CCC[C@@H](C)[C@H]1CCC2=C(CCCN3CCCCC3)CCC[C@@]21C`, the 50% inhibitory concentration (IC50) in assay [1] is 0.5 µM; in assay [2], 17 µM; in assay [3] it was 11.9 µM; in assay [4] it was above 20 µM; in assay [5] it was above 100 µM; in assay [6], 2.1 µM.

Take `CC(C)CCC[C@@H](C)[C@H]1CCC2=C(CCC[N+](C)(C)[O-])CCC[C@@]21C`: the IC50 in assay [1] is 1.3 µM; in assay [2], 15 µM; in assay [3] it was above 20 µM; in assay [4], 3 µM; in assay [5] it was 20 µM; in assay [6], 2.5 µM.

In turn, `C=CCN(C)CCCCCCOc1ccc(C(=O)c2ccc(Br)cc2)c(F)c1` returned an inhibition at 1 µM in assay [7] above 90%. For the same molecule, the IC50 in assay [5] is 8 µM.

The values are drawn from ChEMBL document CHEMBL2375348, “Aminopropylindenes derived from Grundmann's ketone as a novel chemotype of oxidosqualene cyclase inhibitors” (Eur J Med Chem, 2013).
